In brackets after ≈: the same amount, converted by molar mass. Activity calls are given as the source filed them. No cut-off for these calls is given here.
Key:
Micrococcus luteus [1] = test: Antimicrobial activity against Micrococcus luteus Presque Isle 456 after 24 hrs by broth microdilution assay; format: functional
How it was run: (§1)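 Bacterial MICs were determined by NCCLS broth microdilution. Compounds were dissolved in a small volume of sterile DMSO and diluted in the appropriate medium just before testing. MIC was the lowest concentration giving no visible growth (optically clear). Assays were repeated on separate days.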

Staphylococcus aureus [2] = test: Antimicrobial activity against Staphylococcus aureus ATCC 29213 after 24 hrs by broth microdilution assay in presence of 25% human serum; format: functional; settings: ATCC 29213, 24 h
How it was run: (§2)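 Bacteria were tested by NCCLS broth microdilution in medium containing 25% heat-inactivated, filter-sterilized normal human serum. Compounds were dissolved in sterile DMSO and diluted in medium immediately before use. MIC was the lowest concentration with no visible growth (optically clear). Assays were repeated on separate days.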

BXPC-3 = test: Cytotoxicity against human BxPC3 cells after 48 hrs by SRB assay; format: functional; settings: BXPC-3, 48 h
Streptococcus pyogenes = test: Antimicrobial activity against penicillin-resistant Streptococcus pyogenes after 24 hrs by broth microdilution assay in presence of 25% human serum; format: functional
How it was run: (§3)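 Bacterial NCCLS broth microdilution run in medium with 25% heat-inactivated, filter-sterilized normal human serum. Compounds were taken up in sterile DMSO and diluted in medium immediately before use. MIC was the lowest concentration with no visible growth (optically clear). Assays were repeated on separate days.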

Neisseria gonorrhoeae [3] = test: Antimicrobial activity against Neisseria gonorrhoeae ATCC 49226 at 64 ug/mL after 24 hrs by broth microdilution assay; format: functional; settings: ATCC 49226, 24 h
Candida albicans [4] = test: Antimicrobial activity against Candida albicans ATCC 90028 after 48 hrs by broth microdilution assay in presence of 25% human serum; format: functional; settings: ATCC 90028, 48 h
How it was run: (§4)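 For yeasts, NCCLS broth microdilution was run in medium supplemented with 25% heat-inactivated, filter-sterilized normal human serum. Compounds were reconstituted in sterile DMSO and diluted in medium just before the assay. MIC was the lowest concentration giving optically clear wells.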

Enterobacter cloacae [5] = test: Antimicrobial activity against Enterobacter cloacae ATCC 13047 at 64 ug/mL after 24 hrs by broth microdilution assay; format: functional, organism-based
Neisseria gonorrhoeae [6] = test: Antimicrobial activity against Neisseria gonorrhoeae ATCC 49226 after 24 hrs by broth microdilution assay in presence of 25% human serum; format: functional; settings: ATCC 49226, 24 h; how it was run: as §2
Escherichia coli [7] = test: Antimicrobial activity against Escherichia coli ATCC 25922 after 24 hrs by broth microdilution assay in presence of 25% human serum; format: functional; settings: ATCC 25922, 24 h; how it was run: as §2
Staphylococcus aureus [8] = test: Antimicrobial activity against methicillin-resistant Staphylococcus aureus after 24 hrs by broth microdilution assay in presence of 25% human serum; format: functional; how it was run: as §3
KM-20L2 = test: Cytotoxicity against human KM20L2 cells after 48 hrs by SRB assay; format: functional; settings: KM-20L2, 48 h
NCI-H460 = test: Cytotoxicity against human NCI-H460 cells after 48 hrs by SRB assay; format: functional; settings: NCI-H460, 48 h
Streptococcus pneumoniae [9] = test: Antimicrobial activity against Streptococcus pneumoniae ATCC 6303 after 24 hrs by broth microdilution assay in presence of 25% human serum; format: functional; settings: ATCC 6303, 24 h; how it was run: as §2
[10] = system: Stenotrophomonas maltophilia; test: Antimicrobial activity against Stenotrophomonas maltophilia ATCC 13637 at 64 ug/mL after 24 hrs by broth microdilution assay; format: functional, organism-based
Streptococcus pneumoniae [11] = test: Antimicrobial activity against Streptococcus pneumoniae ATCC 6303 after 24 hrs by broth microdilution assay; format: functional; settings: ATCC 6303, 24 h; how it was run: as §1
Cryptococcus neoformans [12] = test: Antimicrobial activity against Cryptococcus neoformans ATCC 90122 after 24 hrs by broth microdilution assay in presence of 25% human serum; format: functional; settings: ATCC 90112, 24 h, in the assay text read “ATCC 90112” for “ATCC 90122”; how it was run: as §4
Rhodococcus sp. = test: Antimicrobial activity against Rhodococcus sp. after 24 hrs by broth microdilution assay in presence of 25% human serum; format: functional; settings: Rhodococcus sp. (in: high G+C Gram-positive bacteria); how it was run: as §2
P388 = test: Cytotoxicity against mouse P388 cells; format: functional; settings: read-out: ED50 (the source's name)
MCF7 = test: Cytotoxicity against human MCF7 cells after 48 hrs by SRB assay; format: functional; settings: MCF7, 48 h
[13] = system: Staphylococcus epidermidis; test: Antimicrobial activity against Staphylococcus epidermidis ATCC 49461 after 24 hrs by broth microdilution assay in presence of 25% human serum; format: functional; settings: ATCC 49461, 24 h; how it was run: as §2
Cryptococcus neoformans [14] = test: Antimicrobial activity against fluconazole-resistant Cryptococcus neoformans after 48 hrs by broth microdilution assay in presence of 25% human serum; format: functional
Streptococcus pneumoniae [15] = test: Antimicrobial activity against penicillin-resistant Streptococcus pneumoniae after 24 hrs by broth microdilution assay in presence of 25% human serum; format: functional; how it was run: as §3
Enterobacter cloacae [16] = test: Antimicrobial activity against Enterobacter cloacae ATCC 13047 after 24 hrs by broth microdilution assay in presence of 25% human serum; format: functional; settings: ATCC 13047, 24 h; how it was run: as §2
Cryptococcus neoformans [17] = test: Antimicrobial activity against Cryptococcus neoformans ATCC 90122 after 24 hrs by broth microdilution assay; format: functional; settings: ATCC 90112, 24 h, in the assay text read “ATCC 90112” for “ATCC 90122”
How it was run: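 Yeasts were tested by NCCLS broth microdilution. Compounds were dissolved in a small volume of sterile DMSO and diluted in the appropriate medium immediately before testing. MIC was the lowest concentration inhibiting all visible growth (optically clear). Assays were repeated on separate days.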

SF-268 = test: Cytotoxicity against human SF268 cells after 48 hrs by SRB assay; format: functional; settings: SF-268, 48 h
DU-145 = test: Cytotoxicity against human DU145 cells after 48 hrs by SRB assay; format: functional; settings: DU-145, 48 h
Candida albicans [18] = test: Antimicrobial activity against Candida albicans ATCC 90028 at 64 ug/mL after 48 hrs by broth microdilution assay; format: functional, organism-based
Escherichia coli [19] = test: Antimicrobial activity against Escherichia coli ATCC 25922 at 64 ug/mL after 24 hrs by broth microdilution assay; format: functional, organism-based
Enterococcus faecium = test: Antimicrobial activity against vancomycin-resistant Enterococcus faecium after 24 hrs by broth microdilution assay in presence of 25% human serum; format: functional; how it was run: as §3
Micrococcus luteus [20] = test: Antimicrobial activity against Micrococcus luteus Presque Isle 456 after 24 hrs by broth microdilution assay in presence of 25% human serum; format: functional; how it was run: as §2
[21] = system: Stenotrophomonas maltophilia; test: Antimicrobial activity against Stenotrophomonas maltophilia ATCC 13637 after 24 hrs by broth microdilution assay in presence of 25% human serum; format: functional; settings: ATCC 13637, 24 h; how it was run: as §2
Enterococcus faecalis [22] = test: Antimicrobial activity against Enterococcus faecalis ATCC 29212 after 24 hrs by broth microdilution assay; format: functional; settings: ATCC 29212, 24 h; how it was run: as §1
Nakaseomyces glabratus = test: Antimicrobial activity against Candida glabrata after 48 hrs by broth microdilution assay in presence of 25% human serum; format: functional; how it was run: as §4
Staphylococcus aureus [23] = test: Antimicrobial activity against Staphylococcus aureus ATCC 29213 after 24 hrs by broth microdilution assay; format: functional; settings: ATCC 29213, 24 h; how it was run: as §1
Enterococcus faecalis [24] = test: Antimicrobial activity against Enterococcus faecalis ATCC 29212 after 24 hrs by broth microdilution assay in presence of 25% human serum; format: functional; settings: ATCC 29212, 24 h; how it was run: as §2

For `CO[C@H]1C[C@H]2C(C)(C)CCC[C@]2(C)c2ccc(O)c(C(C)C)c21` [NOOTKASTATIN 1], the MBC (Micrococcus luteus [1]) was 8 µg/mL (≈ 25.3 µM), the MIC (Micrococcus luteus [1]) was 2 µg/mL (≈ 6.32 µM) and the MIC (Staphylococcus aureus [2]) was > 64 µg/mL. The GI50 (BXPC-3) was 2.1 µg/mL (≈ 6.64 µM), the MIC (Streptococcus pyogenes) was > 64 µg/mL and the MBC (Neisseria gonorrhoeae [3]) was 4 µg/mL (≈ 12.6 µM). For the same compound, the MIC (Neisseria gonorrhoeae [3]) was 2 µg/mL (≈ 6.32 µM), the MIC (Candida albicans [4]) was > 64 µg/mL and the Activity (Enterobacter cloacae [5]) was “inactive”. The MIC (Neisseria gonorrhoeae [6]) was > 64 µg/mL, the MIC (Escherichia coli [7]) was > 64 µg/mL and the MIC (Staphylococcus aureus [8]) was > 64 µg/mL. The GI50 (KM-20L2) was 0.98 µg/mL (≈ 3.1 µM), the GI50 (NCI-H460) was 0.75 µg/mL (≈ 2.37 µM) and the MIC (Streptococcus pneumoniae [9]) was > 64 µg/mL. The Activity [10] was “inactive”, the MBC (Streptococcus pneumoniae [11]) was 64 µg/mL (≈ 202 µM) and the MIC (Streptococcus pneumoniae [11]) was 64 µg/mL (≈ 202 µM). The MIC (Cryptococcus neoformans [12]) was > 64 µg/mL, the MIC (Rhodococcus sp.) was > 64 µg/mL and the EC50 (P388) was 1.5 µg/mL (≈ 4.74 µM). For the same compound, the GI50 (MCF7) was 2 µg/mL (≈ 6.32 µM), the MIC [13] was > 64 µg/mL and the MIC (Cryptococcus neoformans [14]) was > 64 µg/mL. For the same compound, the MIC (Streptococcus pneumoniae [15]) was > 64 µg/mL, the MIC (Enterobacter cloacae [16]) was > 64 µg/mL and the MIC (Cryptococcus neoformans [17]) was 64 µg/mL (≈ 202 µM). The GI50 (SF-268) was 0.85 µg/mL (≈ 2.69 µM), the GI50 (DU-145) was 1.1 µg/mL (≈ 3.48 µM) and the Activity (Candida albicans [18]) was “inactive”. For the same compound, the Activity (Escherichia coli [19]) was “inactive”, the MIC (Enterococcus faecium) was > 64 µg/mL and the MIC (Micrococcus luteus [20]) was > 64 µg/mL. The MIC [21] was > 64 µg/mL, the MBC (Enterococcus faecalis [22]) was 16 µg/mL (≈ 50.6 µM) and the MIC (Enterococcus faecalis [22]) was 4 µg/mL (≈ 12.6 µM). For the same compound, the MIC (Nakaseomyces glabratus) was > 64 µg/mL, the MBC (Staphylococcus aureus [23]) was 32 µg/mL (≈ 101 µM) and the MIC (Staphylococcus aureus [23]) was 8 µg/mL (≈ 25.3 µM). For the same compound, the MIC (Enterococcus faecalis [24]) was > 64 µg/mL.

Reference: ChEMBL document CHEMBL1148220, “Antineoplastic agents. 529. Isolation and structure of nootkastatins 1 and 2 from the Alaskan yellow cedar Chamaecyparis nootkatensis” (2004)
